Assay [1] deals with Canis familiaris. Briefly: Percent increase in heart rate (HR) in anesthetized dogs was determined. It counts as functional, Canis lupus familiaris.
For assay [2], the system named is Canis familiaris. Briefly: Percent decrease in mean arterial blood pressure (MAP) was determined in anesthetized dogs. It counts as functional, Canis lupus familiaris. The procedure, abridged: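 Femoral arterial pressure in anesthetized dogs via heparin-filled catheter and pressure transducer; baseline MAP 99 ± 3 mmHg. Escalating iv doses via femoral vein every 5 min, peak responses taken. Value is percent change in mean arterial pressure at the inotropic ED50 dose.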

In assay [3] the test system is Canis familiaris. Briefly: Myocardial contractility was determined after intravenous administration in phenobarbital anesthetized dogs (n=4). It counts as functional. To be noted: Canis lupus familiaris, Myocardium. The procedure, abridged: (§1)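 Dogs under anesthesia; Walton-Brodie strain-gauge arch sutured to right ventricle, tension set at 50 g. Increasing iv doses via femoral vein at 5-min intervals, peak responses recorded; vehicle injections tested. Inotropic ED50 by linear regression, mean ± SEM. Preload/afterload independence confirmed with dextran bolus and aortic compression.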

The subject of assay [4] is Canis familiaris. As to the kind of experiment: Myocardial contractility was determined after intravenous administration in phenobarbital-anesthetized dogs (n=4). Format: functional. To be noted: Canis lupus familiaris, Myocardium. The procedure, abridged:
as §1

The subject of assay [5] is Canis familiaris. Briefly: Myocardial contractility was determined after intravenous administration in phenobarbital-anesthetized dogs. Format: functional. To be noted: Canis lupus familiaris, Myocardium. A digest of the protocol: as §1

As a reminder, the ED50 is the dose that gives a 50% effect, or the effect in half of the subjects. A low value points to greater potency.

Consider `Cc1cc(O)nnc1-c1ccc2c(c1)C(C)(C)C(=O)N2`, for which, in assay [1], the Increase is on record as 15%. For the same compound, in assay [2], the Decrease is 20%. In assay [3], this compound displayed an ED50 of 32.6 µg/kg.

As for `CC1CC(=O)NN=C1c1ccc2c(c1)C(C)(C)C(=O)N2` (configuration not stated), in assay [1], the Increase stood at 20%. The compound further registered a Decrease in assay [2] of 31%. The 50% effect level in assay [4] (ED50) was put at a dose of 3.6 µg/kg.

As for `CC1(C)C(=O)Nc2ccc(-c3ccc(O)nn3)cc21`, the Increase in assay [1] was found to be 24%. The Decrease in assay [2] turned out to be 18%. Moreover, it took a dose of 7.4 µg/kg to reach the 50% effect level in assay [5] (ED50).

In assay [1], `CC1(C)C(=O)Nc2ccc(C3=NNC(=O)CC3)cc21` [INDOLIDAN] had an Increase of 12%. For the same compound, the Decrease in assay [2] stood at 15%. This compound also yielded an ED50 in assay [4] of 6.8 µg/kg.

The values are drawn from ChEMBL document CHEMBL1123710, “Molecular structure of the dihydropyridazinone cardiotonic 1,3-dihydro-3,3-dimethyl-5-(1,4,5,6-tetrahydro-6-oxo-pyridazinyl)- 2H-indol-2-one, a potent inhibitor of cyclic AMP phosphodiesterase” (1987).
